In ChEMBL document CHEMBL4325889, “Natural products hybrids: 3,5,4'-Trimethoxystilbene-5,6,7-trimethoxyflavone chimeric analogs as potential cytotoxic agents against diverse human cancer cells” (Eur J Med Chem, 2019):

How the values were obtained:
Assay type in all cases: functional
SF-539 = assay: Growth inhibition of human SF539 cells at 10 uM after 48 hrs by SRB assay relative to control; details: SF-539, 48 h, read-out: GI
Procedure, shortened: (§1)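 Screened at the National Cancer Institute by the standard NCI protocol using the sulforhodamine B assay, which measures cellular protein. Single dose of 10 µM. Result is percent growth inhibition; values above 100% mean cell number fell below the initial population. Values are the average of duplicates.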

HL-60(TB) = assay: Growth inhibition of human HL-60(TB) cells at 10 uM after 48 hrs by SRB assay relative to control; details: HL-60, 48 h, read-out: GI
Procedure, shortened: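 Run at NCI under its standard single-dose protocol against a leukemia cell panel. Cells were exposed to 10 µM; growth was read by sulforhodamine B staining of cellular protein and expressed as % growth inhibition versus untreated control. Values above 100% mean the cell population fell below the starting count (cytocidal). Each value is the average of duplicates.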

OVCAR-8 = assay: Growth inhibition of human OVCAR8 cells at 10 uM after 48 hrs by SRB assay relative to control; details: OVCAR-8, 48 h, read-out: GI; procedure, shortened: as §1
SF-268 = assay: Growth inhibition of human SF268 cells at 10 uM after 48 hrs by SRB assay relative to control; details: SF-268, 48 h, read-out: GI; procedure, shortened: as §1
RXF 393 = assay: Growth inhibition of human RXF393 cells at 10 uM after 48 hrs by SRB assay relative to control; details: RXF 393, 48 h, read-out: GI; procedure, shortened: as §1
HCT-15 = assay: Growth inhibition of human HCT15 cells at 10 uM after 48 hrs by SRB assay relative to control; details: HCT-15, 48 h, read-out: GI; procedure, shortened: as §1
SNB-19 = assay: Growth inhibition of human SNB19 cells at 10 uM after 48 hrs by SRB assay relative to control; details: SNB-19, 48 h, read-out: GI
Procedure, shortened: (§2)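 NCI screen against its human cancer cell line panel by the standard NCI protocol, SRB protein stain. Single dose of 10 μM. Percent growth inhibition versus control; values above 100% mean the cell population fell below the starting number. Each value is the mean of duplicates.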

SNB-75 = assay: Growth inhibition of human SNB75 cells at 10 uM after 48 hrs by SRB assay relative to control; details: SNB-75, 48 h, read-out: GI; procedure, shortened: as §2
K562 = assay: Growth inhibition of human K562 cells at 10 uM after 48 hrs by SRB assay relative to control; details: K562, 48 h, read-out: GI; procedure, shortened: as §1
SK-MEL-2 = assay: Growth inhibition of human SK-MEL-2 cells at 10 uM after 48 hrs by SRB assay relative to control; details: SK-MEL-2, 48 h, read-out: GI; procedure, shortened: as §1
ACHN = assay: Growth inhibition of human ACHN cells at 10 uM after 48 hrs by SRB assay relative to control; details: read-out: GI; procedure, shortened: as §1
MCF7 = assay: Growth inhibition of human MCF7 cells at 10 uM after 48 hrs by SRB assay relative to control; details: MCF7, 48 h, read-out: GI; procedure, shortened: as §1
RPMI-8226 = assay: Growth inhibition of human RPMI8226 cells at 10 uM after 48 hrs by SRB assay relative to control; details: RPMI-8226, 48 h, read-out: GI; procedure, shortened: as §1
HCT-116 = assay: Growth inhibition of human HCT116 cells at 10 uM after 48 hrs by SRB assay relative to control; details: HCT-116, 48 h, read-out: GI; procedure, shortened: as §1
HOP-92 = assay: Growth inhibition of human HOP92 cells at 10 uM after 48 hrs by SRB assay relative to control; details: HOP-92, 48 h, read-out: GI; procedure, shortened: as §1
KM12 = assay: Growth inhibition of human KM12 cells at 10 uM after 48 hrs by SRB assay relative to control; details: KM12, 48 h, read-out: GI; procedure, shortened: as §1
786-0 = assay: Growth inhibition of human 786-0 cells at 10 uM after 48 hrs by SRB assay relative to control; details: 786-0, 48 h, read-out: GI; procedure, shortened: as §1
OVCAR-5 = assay: Growth inhibition of human OVCAR5 cells at 10 uM after 48 hrs by SRB assay relative to control; details: OVCAR-5, 48 h, read-out: GI; procedure, shortened: as §1
NCI/ADR-RES = assay: Growth inhibition of human NCI/ADR-RES cells at 10 uM after 48 hrs by SRB assay relative to control; details: read-out: GI; procedure, shortened: as §1
UO-31 = assay: Growth inhibition of human UO31 cells at 10 uM after 48 hrs by SRB assay relative to control; details: UO-31, 48 h, read-out: GI; procedure, shortened: as §2
HOP-62 = assay: Growth inhibition of human HOP62 cells at 10 uM after 48 hrs by SRB assay relative to control; details: HOP-62, 48 h, read-out: GI; procedure, shortened: as §1
DU-145 = assay: Growth inhibition of human DU145 cells at 10 uM after 48 hrs by SRB assay relative to control; details: DU-145, 48 h, read-out: GI; procedure, shortened: as §1
UACC-257 = assay: Growth inhibition of human UACC257 cells at 10 uM after 48 hrs by SRB assay relative to control; details: UACC-257, 48 h, read-out: GI; procedure, shortened: as §2
MDA-MB-468 = assay: Growth inhibition of human MDA-MB-468 cells at 10 uM after 48 hrs by SRB assay relative to control; details: MDA-MB-468, 48 h, read-out: GI; procedure, shortened: as §1
IGROV-1 = assay: Growth inhibition of human IGROV1 cells at 10 uM after 48 hrs by SRB assay relative to control; details: IGROV-1, 48 h, read-out: GI; procedure, shortened: as §1
Malme-3M = assay: Growth inhibition of human MALME-3M cells at 10 uM after 48 hrs by SRB assay relative to control; details: read-out: GI; procedure, shortened: as §1
LOX IMVI = assay: Growth inhibition of human LOXIMVI cells at 10 uM after 48 hrs by SRB assay relative to control; details: read-out: GI; procedure, shortened: as §1
SK-MEL-28 = assay: Growth inhibition of human SK-MEL-28 cells at 10 uM after 48 hrs by SRB assay relative to control; details: SK-MEL-28, 48 h, read-out: GI; procedure, shortened: as §1
MOLT-4 = assay: Growth inhibition of human MOLT4 cells at 10 uM after 48 hrs by SRB assay relative to control; details: MOLT-4, 48 h, read-out: GI; procedure, shortened: as §1
SW-620 = assay: Growth inhibition of human SW620 cells at 10 uM after 48 hrs by SRB assay relative to control; details: SW-620, 48 h, read-out: GI; procedure, shortened: as §2
PC-3 = assay: Growth inhibition of human PC3 cells at 10 uM after 48 hrs by SRB assay relative to control; details: PC-3, 48 h, read-out: GI; procedure, shortened: as §1
SN12C = assay: Growth inhibition of human SN12C cells at 10 uM after 48 hrs by SRB assay relative to control; details: read-out: GI; procedure, shortened: as §1
Hs-578T = assay: Growth inhibition of human Hs 578T cells at 10 uM after 48 hrs by SRB assay relative to control; details: read-out: GI; procedure, shortened: as §1
CAKI-1 = assay: Growth inhibition of human Caki1 cells at 10 uM after 48 hrs by SRB assay relative to control; details: CAKI-1, 48 h, read-out: GI; procedure, shortened: as §1

Structure (SMILES): COc1ccc(C(=O)Nc2cccc(-c3cc(=O)c4c(OC)c(OC)c(OC)cc4o3)c2)cc1
- inhibition of growth at 10 µM (SF-539): 33.7%
- inhibition of growth at 10 µM (HL-60(TB)): 55.2%
- inhibition of growth at 10 µM (OVCAR-8): 42.1%
- inhibition of growth at 10 µM (SF-268): 41.6%
- inhibition of growth at 10 µM (RXF 393): 46.4%
- inhibition of growth at 10 µM (HCT-15): 54.8%
- inhibition of growth at 10 µM (SNB-19): 35.4%
- inhibition of growth at 10 µM (SNB-75): 32.4%
- inhibition of growth at 10 µM (K562): 79.4%
- inhibition of growth at 10 µM (SK-MEL-2): 38.7%
- inhibition of growth at 10 µM (ACHN): 53%
- inhibition of growth at 10 µM (MCF7): 33.5%
- inhibition of growth at 10 µM (RPMI-8226): 81.2%
- inhibition of growth at 10 µM (HCT-116): 52.2%
- inhibition of growth at 10 µM (HOP-92): 93.3%
- inhibition of growth at 10 µM (KM12): 53.7%
- inhibition of growth at 10 µM (786-0): 45%
- inhibition of growth at 10 µM (OVCAR-5): 4.43%
- inhibition of growth at 10 µM (NCI/ADR-RES): 39.8%
- inhibition of growth at 10 µM (UO-31): 73.5%
- inhibition of growth at 10 µM (HOP-62): 27.5%
- inhibition of growth at 10 µM (DU-145): 43.5%
- inhibition of growth at 10 µM (UACC-257): -4.69%
- inhibition of growth at 10 µM (MDA-MB-468): 24.8%
- inhibition of growth at 10 µM (IGROV-1): 46.1%
- inhibition of growth at 10 µM (Malme-3M): 46.6%
- inhibition of growth at 10 µM (LOX IMVI): 58.1%
- inhibition of growth at 10 µM (SK-MEL-28): 31%
- inhibition of growth at 10 µM (MOLT-4): 76.7%
- inhibition of growth at 10 µM (SW-620): 12%
- inhibition of growth at 10 µM (PC-3): 68.1%
- inhibition of growth at 10 µM (SN12C): 50%
- inhibition of growth at 10 µM (Hs-578T): 57.1%
- inhibition of growth at 10 µM (CAKI-1): 42.6%

Structure (SMILES): Cc1ccc(NC(=O)c2ccc(CN3CCN(C)CC3)cc2)cc1Nc1nccc(-c2cccnc2)n1 [IMATINIB]
- inhibition of growth at 10 µM (SF-539): 24.5%
- inhibition of growth at 10 µM (HL-60(TB)): -6.8%
- inhibition of growth at 10 µM (OVCAR-8): 8.4%
- inhibition of growth at 10 µM (SF-268): -3.8%
- inhibition of growth at 10 µM (RXF 393): 5.7%
- inhibition of growth at 10 µM (HCT-15): 11.5%
- inhibition of growth at 10 µM (SNB-19): -12.2%
- inhibition of growth at 10 µM (SNB-75): 0.6%
- inhibition of growth at 10 µM (ACHN): -1%
- inhibition of growth at 10 µM (MCF7): 8.1%
- inhibition of growth at 10 µM (RPMI-8226): 12.6%
- inhibition of growth at 10 µM (HCT-116): 18.6%
- inhibition of growth at 10 µM (HOP-92): 43.7%
- inhibition of growth at 10 µM (KM12): -6.7%
- inhibition of growth at 10 µM (786-0): 5%
- inhibition of growth at 10 µM (OVCAR-5): -22.8%
- inhibition of growth at 10 µM (NCI/ADR-RES): -0.5%
- inhibition of growth at 10 µM (UO-31): 7.6%
- inhibition of growth at 10 µM (DU-145): 14.4%
- inhibition of growth at 10 µM (UACC-257): 2.8%
- inhibition of growth at 10 µM (MDA-MB-468): 29.1%
- inhibition of growth at 10 µM (IGROV-1): -18.6%
- inhibition of growth at 10 µM (Malme-3M): -13.7%
- inhibition of growth at 10 µM (LOX IMVI): 11.6%
- inhibition of growth at 10 µM (SK-MEL-28): -9.4%
- inhibition of growth at 10 µM (MOLT-4): 18%
- inhibition of growth at 10 µM (SW-620): -10%
- inhibition of growth at 10 µM (PC-3): 10.6%
- inhibition of growth at 10 µM (SN12C): 6%
- inhibition of growth at 10 µM (Hs-578T): 9.9%
- inhibition of growth at 10 µM (CAKI-1): -0.2%
